SMILES strings stand for the structures. Active and inactive are the calls of the source. The calls are words filed in the database; no cut-off is given here.

The test system of data set [1] is Plasmodium berghei. Put plainly: Antimalarial activity against Plasmodium berghei infected in mouse assessed as parasitemia level at 3.2 mg/kg/day for 3 days measured on day 6 (reference value: 37%). It counts as functional.
The test system of data set [2] is Plasmodium berghei. Put plainly: Antimalarial activity against Plasmodium berghei infected in mouse assessed as effect on cure rate at 3.2 mg/kg/day for 3 days. It counts as functional, organism-based.
Data set [3] has as its system Mus musculus. Put plainly: Toxicity in Plasmodium berghei-infected mouse assessed as mortality at split dose of 320 mg/kg/day, po for 3 days. It counts as organism-based. Set-up: route oral. The settings on record: in vivo, 72 h.
The subject of data set [4] is Plasmodium falciparum. Put plainly: Antimalarial activity against chloroquine-resistant Plasmodium falciparum FVO infected in Aotus lemurinus leminurus monkey assessed as reduction in parasitemia at 8 mg/kg/day, po for 3 days. It counts as functional, organism-based.
Data set [5] has as its system Plasmodium falciparum. Put plainly: Antimalarial activity against drug-resistant Plasmodium falciparum W2. It counts as functional, organism-based.
Data set [6] concerns Plasmodium berghei. Put plainly: Antimalarial activity against Plasmodium berghei infected in mouse assessed as parasitemia level at 32 mg/kg/day for 3 days measured on day 6 (reference value: 37%). It counts as functional. In outline:
(§1)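 Mice were infected ip with 10^6 P. berghei-parasitized erythrocytes. The compound was given orally once daily on days 3, 4 and 5 post-infection in hydroxyethylcellulose-Tween 20 vehicle, alone or together with chloroquine, with 5 mice per dose group. Parasitemia (%) was read on days 3 and 6, and cures were counted as animals cured out of 5.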

A short description of data set [7]: Half life in human liver microsome by LC/MS analysis. It counts as ADME. The following applies: liver microsomes. For orientation: Liver microsomes are vesicles of endoplasmic reticulum, rich in cytochrome P450 enzymes.
The test system of data set [8] is Mus musculus. Put plainly: Toxicity in Plasmodium berghei-infected mouse assessed as mortality at single dose of 80 mg/kg/day, po for 3 days. It counts as organism-based. Set-up: route oral. The settings on record: in vivo, 72 h.
The test system of data set [9] is Plasmodium berghei. Put plainly: Antimalarial activity against Plasmodium berghei infected in mouse assessed as parasitemia level at 32 mg/kg/day for 3 days measured on day 3 (reference value: 0.46%). It counts as functional. The method, boiled down:
as §1

For data set [10], the system named is Plasmodium berghei. Put plainly: Antimalarial activity against Plasmodium berghei infected in mouse assessed as parasitemia level at single dose of 20 mg/kg/day, po for 3 days measured on day 6 relative to control. It counts as functional. In outline:
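Mice infected intraperitoneally with 10^6 P. berghei-parasitized erythrocytes. Drug given orally once daily on days 3, 4 and 5 post-infection in hydroxyethylcellulose-Tween 20 vehicle, 5 mice per dose group. Parasitemia measured on day 6 and expressed as a fraction of untreated control parasitemia.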

For the molecule `Nc1cccc(-c2csc(NC(=O)CCCCCCC(=O)NO)n2)c1`, the Activity was 40% in data set [1]; “Non-toxic” in [3]; 21% in data set [6]; “Non-toxic” in [8]; 0.38% in [9]. The result in [2] was inactive. Also, the inhibition result in data set [4] is “inactive”. Besides, the IC50 in [5] turned out to be 1.6 nM. In addition, the half-life in [7] was over 1 h. For the same molecule, the “fold change (FC)” value in data set [10] came to 0.57.

The IC50 is the point on the concentration scale where inhibition reaches its midpoint. What is called half-life is how long it takes for the measured level to halve.

Values taken from ChEMBL document CHEMBL1629555, “Antimalarial activity of phenylthiazolyl-bearing hydroxamate-based histone deacetylase inhibitors” (Antimicrob Agents Chemother, 2008).
